Laboratory results as given in publication PMC4161670 (Molecular Psychiatry, 2014).
Bridge positions count the residues as written; N and C are the ends. Ends that are not written are not given here.

Experiments:
Dutch APP mice = experiment: Serum Aβ after a single injection; format: in vivo, mouse; conditions: single i.p. 200 μg kg^-1
recombinant BACE1 = recombinant BACE1 (Homo sapiens, UniProt P56817); experiment: In vitro BACE1 activity assay; format: biochemical
5XFAD mice = experiment: Serum Aβ after a single injection; format: in vivo, mouse
Outline: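 Female 5XFAD mice got a single i.p. injection of test compound or PBS. Serum was drawn before and after injection. Aβ1–42 was measured by sandwich ELISA: 21F12 capture, biotinylated N-terminal detection, streptavidin-alkaline phosphatase and a fluorescent substrate. Samples were diluted twofold to fivefold. Lowest detection level was 1.6 pg ml−1, from a standard curve.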

Tg2576 mice = experiment: APP processing in brain; format: in vivo, mouse; conditions: Tg2576, chronic treatment, western blot 6E10, n = 6 per group
Outline: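 Tg2576 females, 9 months old, given test compound at 200 μg kg−1 i.p. or PBS once daily for 10 weeks; n=6 per group for blots. Brain proteins were fractionated into TBS-soluble, TBS-X and formic acid fractions. Reduced SDS-PAGE and western blot used human APP-specific 6E10. Full-length APP and C99 were quantitated from the TBS-X fraction and sAPP from the TBS-soluble fraction. Mean±s.e.; t-tests.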

[1] = cited from earlier work
[2] = cited from earlier work; remark: listed apart in the source

recombinant BACE1, sequence (P56817 46-501, species assumed): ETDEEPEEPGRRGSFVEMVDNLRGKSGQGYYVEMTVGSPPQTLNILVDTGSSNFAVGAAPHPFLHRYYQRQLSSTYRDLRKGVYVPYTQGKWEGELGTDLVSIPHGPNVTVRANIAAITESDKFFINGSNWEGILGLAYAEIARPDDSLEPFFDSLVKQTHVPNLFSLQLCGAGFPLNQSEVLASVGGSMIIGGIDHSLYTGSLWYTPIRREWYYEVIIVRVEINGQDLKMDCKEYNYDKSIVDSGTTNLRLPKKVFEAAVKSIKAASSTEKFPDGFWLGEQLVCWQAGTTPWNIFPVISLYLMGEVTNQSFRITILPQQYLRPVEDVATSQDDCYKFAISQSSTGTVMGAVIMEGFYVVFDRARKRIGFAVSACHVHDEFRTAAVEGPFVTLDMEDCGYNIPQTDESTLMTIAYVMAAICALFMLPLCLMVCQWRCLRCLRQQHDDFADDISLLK

Substance | change of serum Aβ1-40 and Aβ1-42 after one injection (in words) (Dutch APP mice) | inhibition of BACE1 activity (recombinant BACE1; purified BACE1, dose-dependent, concentration not given) [%] | change of serum Aβ after i.c.v. versus i.p. injection (in words) (5XFAD mice; single i.c.v. 200 μg kg^-1 vs single i.p. 200 μg kg^-1, P=0.03) | change of serum Aβ1-42 and Aβ1-40 after one injection (in words) (5XFAD mice; single i.p. 200 μg kg^-1) | dose dependence of serum Aβ1-42 change after challenge (in words) (5XFAD mice; single i.p. challenge, Figure 3e) | level of APP fragment C99 in brain versus controls (in words) (Tg2576 mice) | passage of the blood-brain barrier (in words) [1] | ability to inhibit BACE1 activity (in words) (recombinant BACE1; purified BACE1, same assay as amylin) | aggregation (in words) [2]
Amylin (KCNTATCATQRLANFLVHSSNNFGAILSSTNVGSNTY; not fully specified (C-terminus, bridges); cysteine pairing not given here; UniProt P10997 34-70, looked up) | provoked a surge of Aβ1–40 but not of Aβ1–42 in the blood | 70 | much greater surge of Aβ in serum than a peripheral i.p. injection | increased level of Aβ1–42 but not of Aβ1–40 in serum | dose dependent | lower levels of the APP processing fragments C99 | passes through the blood–brain barrier (BBB) easily | – | –
Pramlintide (KCNTATCATQRLANFLVHSSNNFGPILPPTNVGSNTY-NH2; disulfide 2-7; chains of the INN, looked up) | – | – | – | – | – | did not reduce C99 levels | – | little or no ability to inhibit BACE1 activity | does not form aggregates
